Among the data in ChEMBL document CHEMBL3397015, “Naturally occurring polyphenol, morin hydrate, inhibits enzymatic activity of N-methylpurine DNA glycosylase, a DNA repair enzyme with various roles in human disease” (Bioorg Med Chem, 2015) are inhibition, IC50 and Activity values, retold here.

Where “and” joins values, the source holds several entries; their conditions need not be identical. Equal values may be shown once. Where a name gives a salt, the structure may show the parent alone. Calls of active or inactive are those of the source. The rule behind the calls is not given here.

Data set [1] concerns the target T1, DNA-3-methyladenine glycosylase (Homo sapiens, UniProt P29372). Description: Inhibition of human purified MPG pre-incubated with compound for 10 mins followed by addition of 1,N6 ethenoadenine containing 32P-labeled duplex oligonucleotide substrates at 20 uM by gel-based excision activity assay. The procedure, abridged:
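Purified hMPG (2.3 nM) pre-incubated 10 min at room temperature with 20 µM compound. Then 7 nM εA ³²P-duplex added, 10 min at 37°C, in 25 mM HEPES pH 7.9, 150 mM NaCl, BSA, DTT, 10% glycerol. Stopped 65°C, AP sites cut with 15 nM APE1/5 mM MgCl₂. Denaturing 20% PAGE, band densitometry.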

In data set [2] the target is T1, DNA-3-methyladenine glycosylase. Description: Inhibition of human purified MPG pre-incubated with compound for 10 mins followed by addition of 1,N6 ethenoadenine containing 32P-labeled duplex oligonucleotide substrates by gel-based excision activity assay. Put shortly: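 Purified hMPG (2.3 nM) pre-incubated 10 min at room temperature with a range of compound concentrations. Then 7 nM εA ³²P-duplex substrate, 10 min at 37°C, in HEPES pH 7.9 buffer with 150 mM NaCl. Heat stop, APE1 cleavage of AP sites. Products resolved on 7 M urea/20% PAGE and bands quantified; IC50 from the concentration series.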

Data set [3] can be described thus: Binding affinity to ethenoadenine containing 5'-TCGAGGATCCTGAGCTCGAGTCGACGXTCGCGAATTCTGCGGATCCAAGC-3' duplex oligonucleotide DNA (unknown origin) at 15 uM by SPR assay. Put shortly: (§1)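 Biotinylated 50-mer oligonucleotide, undamaged or εA-containing, immobilized on streptavidin-coated C1 chip (Biacore T100). Compound injected at 15 µM in 10 mM HEPES-KOH pH 7.6, 90 mM KCl, 0.05% surfactant P20 at 7°C; background-subtracted RU recorded over repeated 60 s injections.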

A short description of data set [4]: Binding affinity to 5'-TCGAGGATCCTGAGCTCGAGTCGACGXTCGCGAATTCTGCGGATCCAAGC-3' duplex oligonucleotide DNA (unknown origin) at 15 uM by SPR assay. The procedure, abridged: as §1
A general note: In SPR one partner is held on a chip, and binding of the other changes the refractive index at the surface.

In data set [5] the target is T1, DNA-3-methyladenine glycosylase. Nature of the data set: Inhibition of human purified MPG binding to immobilized ethenoadenine containing 5'-TCGAGGATCCTGAGCTCGAGTCGACGXTCGCGAATTCTGCGGATCCAAGC-3' duplex oligonucleotide at 5 to 40 uM by SPR assay. The procedure, abridged: (§2)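 εA-containing 50-mer biotinylated and immobilised on a streptavidin C1 chip. 30 nM hMPG pre-mixed with compound (0, 5, 10, 20, 40 µM) and injected twice for 60 s each. Buffer: 10 mM HEPES-KOH pH 7.6, 90 mM KCl, 0.05% P20, 7°C. Inhibition taken as percent decrease in background-subtracted RU versus DMSO.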

Data set [6] has the same target. Description: Inhibition of human purified MPG binding to immobilized ethenoadenine containing 5'-TCGAGGATCCTGAGCTCGAGTCGACGXTCGCGAATTCTGCGGATCCAAGC-3' duplex oligonucleotide at 40 uM by SPR assay. Put shortly: as §2
The target in data set [7] is DNA repair nuclease/redox regulator APEX1 (Homo sapiens) (UniProt P27695). Description: Inhibition of APE1 (unknown origin) pre-incubated with compound for 10 mins followed by addition of […] at 20 to 40 uM by gel-based excision activity assay.
Chain of DNA repair nuclease/redox regulator APEX1 (Homo sapiens) (P27695 whole entry): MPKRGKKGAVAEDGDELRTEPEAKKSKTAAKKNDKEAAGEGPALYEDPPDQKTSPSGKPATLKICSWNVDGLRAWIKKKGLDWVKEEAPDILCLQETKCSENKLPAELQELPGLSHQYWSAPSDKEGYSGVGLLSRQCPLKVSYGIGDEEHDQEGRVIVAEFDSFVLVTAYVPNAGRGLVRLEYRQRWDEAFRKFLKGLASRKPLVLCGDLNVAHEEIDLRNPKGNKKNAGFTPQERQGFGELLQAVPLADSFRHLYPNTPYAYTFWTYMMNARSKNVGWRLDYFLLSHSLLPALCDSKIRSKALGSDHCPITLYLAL
Data set [8] concerns the target N-glycosylase/DNA lyase (Homo sapiens) (UniProt O15527). Nature of the data set: Inhibition of OGG1 (unknown origin) pre-incubated with compound for 10 mins followed by addition of […] containing 32P-labeled duplex oligonucleotide substrates at 20 to 40 uM by gel-based excision activity assay. Put shortly: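 Purified OGG1 pre-incubated with compound (0, 20, 40 µM) 10 min at room temperature. Products resolved on denaturing 20% polyacrylamide/7M urea gels; band intensities quantified.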

The target in data set [9] is T1, DNA-3-methyladenine glycosylase. Nature of the data set: Inhibition of MPG in human A549 cell extracts at 50 to 300 uM using 1,N6 ethenoadenine containing 32P-labeled duplex oligonucleotide substrates by gel-based excision activity assay. The procedure, abridged:
(§3)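 Whole-cell extract (5 µg; A549 or HeLa, made with M-PER) pre-incubated with compound at 0, 50, 100, 200 and 300 µM for 10 min at room temperature. Then 3 nM εA ³²P-duplex substrate added; buffer and workup as for purified enzyme. Product bands on denaturing urea gel quantified as percent product formation, normalised to untreated samples.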

Data set [10] has the same target. Description: Inhibition of MPG in human HeLa cell extracts at 50 to 300 uM using 1,N6 ethenoadenine containing 32P-labeled duplex oligonucleotide substrates by gel-based excision activity assay. Put shortly: as §3
Data set [11] shares this target. Nature of the data set: Inhibition of MPG in human A549 cells assessed as reduction in DNA repair at 200 and 300 uM using ethenoadenine-containing M13mp18 plasmids by plasmid based in-cell repair assay. Put shortly: (§4)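 Lesion plasmid built in vitro: M13mp18 with εA at the EcoRI site; cells in DMEM/10% FBS, compound at 0, 200 or 300 µM. Plasmid transfected into cells, then recovered after harvest. EcoRI digest tests the lesion site and SacI the internal control site. Repair scored by plaque formation.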

Data set [12] deals with N-glycosylase/DNA lyase (Homo sapiens) (UniProt O15527). Nature of the data set: Inhibition of OGG1 in human A549 cells assessed as reduction in DNA repair at 200 and 300 uM using 8-oxodG-containing M13mp18 plasmids by plasmid based in-cell repair assay. The procedure, abridged: (§5)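 A549 or HeLa cells (DMEM, 10% FBS) treated with compound (0, 200, 300 µM) and transfected with in vitro–built 8-oxo-dG-containing M13mp18 plasmid (lesion at EcoRI site). Plasmids recovered, digested with EcoRI (lesion site) and SacI (internal control), and used for plaque formation to calculate repair.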
Chain of N-glycosylase/DNA lyase (Homo sapiens) (O15527 whole entry): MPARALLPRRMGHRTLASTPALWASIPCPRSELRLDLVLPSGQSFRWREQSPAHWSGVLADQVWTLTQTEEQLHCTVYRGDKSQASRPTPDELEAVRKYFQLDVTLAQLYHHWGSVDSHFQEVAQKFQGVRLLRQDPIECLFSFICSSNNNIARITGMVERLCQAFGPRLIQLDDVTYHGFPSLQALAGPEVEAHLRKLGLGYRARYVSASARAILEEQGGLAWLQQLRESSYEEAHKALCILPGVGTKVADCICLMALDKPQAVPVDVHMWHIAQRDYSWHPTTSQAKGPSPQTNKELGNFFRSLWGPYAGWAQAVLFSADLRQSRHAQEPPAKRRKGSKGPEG

In data set [13] the target is T1, DNA-3-methyladenine glycosylase. Nature of the data set: Inhibition of MPG in human HeLa cells assessed as reduction in DNA repair at 200 and 300 uM using ethenoadenine-containing M13mp18 plasmids by plasmid based in-cell repair assay. The procedure, abridged: as §4
The target in data set [14] is N-glycosylase/DNA lyase (Homo sapiens) (UniProt O15527). Nature of the data set: Inhibition of OGG1 in human HeLa cells assessed as reduction in DNA repair at 200 and 300 uM using 8-oxodG-containing M13mp18 plasmids by plasmid based in-cell repair assay. Put shortly:
as §5

Data set [15] deals with T1, DNA-3-methyladenine glycosylase. Nature of the data set: Inhibition of MPG in human HeLa cells assessed as reduction in DNA repair at 300 uM using ethenoadenine-containing M13mp18 plasmids by plasmid based in-cell repair assay. Put shortly: as §4
The target is the same in data set [16]. Description: Inhibition of MPG in human A549 cells assessed as reduction in DNA repair at 300 uM using ethenoadenine-containing M13mp18 plasmids by plasmid based in-cell repair assay. The procedure, abridged:
as §4

The subject of data set [17] is A549. Nature of the data set: Toxicity against human A549 cells assessed as reduction in cell viability at 0.2 to 1.4 mM after 72 hrs by MTT assay. Type of data set: cell-based. The note with it: a549, 72 h, 1400 µM. Put shortly:
(§6)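 A549 or HeLa cells seeded at 2000 per well, treated next day for 72 h in triplicate with compound (0–2 mM). Then MTT 0.5 mg/mL for 4 h at 37°C, DMSO solubilization. Absorbance read at 570 nm minus 650 nm background; percent survival relative to untreated wells.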
For orientation: Formazan colour is commonly taken as a measure of viable cells.

In data set [18] the test system is HeLa. Description: Toxicity against human HeLa cells assessed as reduction in cell viability at 0.2 to 1.4 mM after 72 hrs by MTT assay. The data set is classed as cell-based. The note with it: 1400 µM. Put shortly: as §6

T1 sequence (P29372 whole entry): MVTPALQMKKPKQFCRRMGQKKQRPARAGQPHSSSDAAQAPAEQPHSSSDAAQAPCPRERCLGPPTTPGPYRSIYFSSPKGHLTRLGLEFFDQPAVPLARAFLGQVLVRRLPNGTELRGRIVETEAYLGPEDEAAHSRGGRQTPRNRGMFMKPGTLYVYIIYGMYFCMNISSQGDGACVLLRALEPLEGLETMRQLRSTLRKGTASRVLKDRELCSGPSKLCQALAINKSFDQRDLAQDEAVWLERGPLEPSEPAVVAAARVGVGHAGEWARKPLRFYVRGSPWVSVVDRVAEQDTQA

Broadly, the inhibition is the drop in the measured response relative to a control, in per cent. On to `O=c1c(O)c(-c2cc(O)c(O)c(O)c2)oc2cc(O)cc(O)c12`, for which, in data set [1], the inhibition came out at 36%.

As for `O=c1c(O)c(-c2ccc(O)cc2)oc2cc(O)cc(O)c12`, the inhibition in data set [1] turned out to be 25%.

As usually defined, the IC50 is the point on the concentration scale where inhibition reaches its midpoint. As to `O.O=c1c(O)c(-c2ccc(O)cc2O)oc2cc(O)cc(O)c12`, the concentration for half-maximal inhibition (IC50) amounted to 2.6 µM in data set [2] and 12 µM in data set [5]. The result in [3] and in [4] was inactive. Besides, in data set [6], the inhibition entry is “Active”. Further, the inhibition result in data set [7], in data set [8], in [12] and in data set [14] was “inactive” throughout. The inhibition in data set [1] is 81%; in [9], “Dose-dependent effect”; in data set [10], “Dose-dependent effect”; in data set [11], “Dose-dependent effect”; in data set [13] it was “Dose-dependent effect”; in [15], 50%. Further, the inhibition in [16] is 50%. Moreover, the Activity result in data set [17] and in [18] was “Non-toxic” throughout.

On to `O=C(O)/C=C/c1ccc(O)c(O)c1`, for which, in data set [1], the inhibition amounted to 0%.

Take `O=C/C=C/c1ccccc1`: the inhibition in data set [1] was found to be 0%.

As for `O=C(O)C1=CC(=C(c2ccc(O)c(C(=O)O)c2)c2ccc(O)c(C(=O)O)c2)C=CC1=O` [AURINTRICARBOXYLIC ACID], the IC50 in [2] was 0.2 µM.

Take `O=C1c2c(O)ccc(O)c2C(=O)c2c(NCCNCCO)ccc(NCCNCCO)c21` [MITOXANTRONE HYDROCHLORIDE]: in data set [2], the IC50 turned out to be 2.5 µM. Besides, in data set [3], the result was Active.

Consider `O=c1c(O)c(-c2ccc(O)c(O)c2)oc2cc(O)cc(O)c12`, for which the inhibition in data set [1] is 38% and 44%. For the same molecule, the inhibition entry in data set [9] and in data set [10] was “inactive” in each case.

For the molecule `Cc1cc2c(C(C)C)c(O)c(O)c(C=O)c2c(O)c1-c1c(C)cc2c(C(C)C)c(O)c(O)c(C=O)c2c1O` [GOSSYPOL], in data set [2], the IC50 was 3 µM. The result in data set [3] was Active.
